Assays:
[1] = target: T1, CYP1A2 (Homo sapiens, UniProt P05177); assay: Inhibition of human CYP1A2 expressed in baculovirus-infected insect microsomes at 1 uM; format: ADME, Microsome
T1 sequence (P05177 whole entry): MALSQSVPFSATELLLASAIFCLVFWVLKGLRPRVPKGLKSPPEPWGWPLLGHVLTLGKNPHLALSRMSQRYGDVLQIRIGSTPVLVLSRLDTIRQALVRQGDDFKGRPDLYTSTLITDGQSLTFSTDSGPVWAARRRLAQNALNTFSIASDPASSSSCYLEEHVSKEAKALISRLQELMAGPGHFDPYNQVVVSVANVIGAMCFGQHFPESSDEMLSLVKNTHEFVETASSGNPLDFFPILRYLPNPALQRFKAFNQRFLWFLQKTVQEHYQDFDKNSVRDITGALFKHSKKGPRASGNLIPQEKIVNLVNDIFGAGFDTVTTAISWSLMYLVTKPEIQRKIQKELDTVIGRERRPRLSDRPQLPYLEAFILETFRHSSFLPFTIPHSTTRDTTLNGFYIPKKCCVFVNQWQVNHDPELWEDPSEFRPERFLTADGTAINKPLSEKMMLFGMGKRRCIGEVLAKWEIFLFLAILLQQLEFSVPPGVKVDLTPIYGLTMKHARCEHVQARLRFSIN
Method in brief: (§1)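 Recombinant human CYP1A2, 2B6, 2C9, 2C19, 2D6 or 3A4 in baculovirus-infected insect microsomes (Supersomes), run per manufacturer's protocol. Inhibitor at 1 and 10 μM; percent inhibition is the mean of two experiments.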

[2] = target: T2, CYP2B6 (Homo sapiens, UniProt P20813); assay: Inhibition of human CYP2B6 expressed in baculovirus-infected insect microsomes at 10 uM; format: ADME, Microsome; method in brief: as §1
T2 sequence (P20813 whole entry): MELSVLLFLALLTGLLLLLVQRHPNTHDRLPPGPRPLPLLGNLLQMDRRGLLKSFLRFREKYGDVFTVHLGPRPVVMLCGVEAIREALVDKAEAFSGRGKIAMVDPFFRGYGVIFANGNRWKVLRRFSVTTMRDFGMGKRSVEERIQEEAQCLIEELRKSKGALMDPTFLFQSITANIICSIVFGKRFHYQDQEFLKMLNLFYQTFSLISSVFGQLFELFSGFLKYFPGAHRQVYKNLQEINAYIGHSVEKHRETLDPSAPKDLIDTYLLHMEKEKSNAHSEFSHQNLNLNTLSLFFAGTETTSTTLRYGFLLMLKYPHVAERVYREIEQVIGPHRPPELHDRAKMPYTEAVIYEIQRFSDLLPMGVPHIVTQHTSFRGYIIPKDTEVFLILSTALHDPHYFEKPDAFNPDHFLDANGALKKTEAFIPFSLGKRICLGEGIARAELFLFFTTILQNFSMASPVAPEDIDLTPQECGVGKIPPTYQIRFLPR

[3] = target: CYP3A4 (Homo sapiens, UniProt P08684); assay: Inhibition of human CYP3A4 expressed in baculovirus-infected insect microsomes at 1 uM; format: ADME, Microsome; method in brief: as §1
Sequence of CYP3A4 (P08684 whole entry): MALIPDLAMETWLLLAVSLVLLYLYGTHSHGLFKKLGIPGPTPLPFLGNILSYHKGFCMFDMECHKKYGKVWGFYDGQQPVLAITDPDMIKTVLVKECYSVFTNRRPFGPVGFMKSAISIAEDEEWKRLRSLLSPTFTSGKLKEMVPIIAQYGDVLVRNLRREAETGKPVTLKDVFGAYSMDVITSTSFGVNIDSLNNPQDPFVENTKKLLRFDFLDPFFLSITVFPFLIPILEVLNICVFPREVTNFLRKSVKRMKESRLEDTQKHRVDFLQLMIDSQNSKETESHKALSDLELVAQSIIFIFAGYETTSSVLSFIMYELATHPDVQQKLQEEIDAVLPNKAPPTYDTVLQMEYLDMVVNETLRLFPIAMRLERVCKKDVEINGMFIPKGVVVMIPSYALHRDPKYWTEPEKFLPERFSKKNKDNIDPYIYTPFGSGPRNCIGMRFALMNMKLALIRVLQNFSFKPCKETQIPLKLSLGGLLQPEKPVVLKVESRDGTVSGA

[4] = target: CYP2D6 (Homo sapiens, UniProt P10635); assay: Inhibition of human CYP2D6 expressed in baculovirus-infected insect microsomes at 1 uM; format: ADME, Microsome; method in brief: as §1
Sequence of CYP2D6 (P10635 whole entry): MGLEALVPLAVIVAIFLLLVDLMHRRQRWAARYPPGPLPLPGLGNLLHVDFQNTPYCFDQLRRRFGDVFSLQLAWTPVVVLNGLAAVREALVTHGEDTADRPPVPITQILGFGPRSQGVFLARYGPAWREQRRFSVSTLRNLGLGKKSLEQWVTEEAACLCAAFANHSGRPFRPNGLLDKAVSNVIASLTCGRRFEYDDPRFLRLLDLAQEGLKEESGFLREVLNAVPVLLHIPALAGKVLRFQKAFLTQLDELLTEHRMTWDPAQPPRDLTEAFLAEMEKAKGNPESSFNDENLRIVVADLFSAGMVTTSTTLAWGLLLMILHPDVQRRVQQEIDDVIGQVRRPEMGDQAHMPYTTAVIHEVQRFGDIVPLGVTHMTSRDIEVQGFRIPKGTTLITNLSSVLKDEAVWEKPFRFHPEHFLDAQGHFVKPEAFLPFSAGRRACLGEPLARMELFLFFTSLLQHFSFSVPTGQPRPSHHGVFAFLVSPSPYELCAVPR

[5] = target: T3, Cytochrome P450 11B1, mitochondrial (Homo sapiens, UniProt P15538); assay: Inhibition of human CYP11B1 expressed in hamster V79 MZh cells assessed as conversion of [4-14C]-11-deoxycorticosterone substrate by HPTLC assay; format: cell-based
T3 sequence (P15538 whole entry): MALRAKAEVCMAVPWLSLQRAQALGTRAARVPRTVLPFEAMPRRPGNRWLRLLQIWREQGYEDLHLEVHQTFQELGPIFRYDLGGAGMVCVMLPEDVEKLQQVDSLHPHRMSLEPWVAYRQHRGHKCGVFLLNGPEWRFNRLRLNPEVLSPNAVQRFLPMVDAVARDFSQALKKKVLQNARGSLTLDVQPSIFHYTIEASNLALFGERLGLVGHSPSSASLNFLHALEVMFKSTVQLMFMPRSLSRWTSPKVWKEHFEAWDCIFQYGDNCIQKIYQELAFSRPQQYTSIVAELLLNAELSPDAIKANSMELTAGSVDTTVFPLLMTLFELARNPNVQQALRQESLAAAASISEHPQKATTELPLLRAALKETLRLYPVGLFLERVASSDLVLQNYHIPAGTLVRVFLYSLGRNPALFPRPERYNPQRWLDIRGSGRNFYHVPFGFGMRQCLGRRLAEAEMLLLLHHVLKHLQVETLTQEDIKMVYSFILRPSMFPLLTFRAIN
Method in brief: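 V79 MZh hamster fibroblasts stably expressing human CYP11B1 or CYP11B2 incubated with [4-14C]-11-deoxycorticosterone, 100 nM, plus inhibitor at ≥3 concentrations. Reaction stopped with ethyl acetate, steroids extracted into the organic phase, and substrate conversion quantified by HPTLC with phosphoimaging. IC50 is the mean of at least three experiments.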

[6] = target: T4, aromatase (CYP19) (Homo sapiens, UniProt P11511); assay: Inhibition of aromatase at 0.5 uM
T4 sequence (P11511 whole entry): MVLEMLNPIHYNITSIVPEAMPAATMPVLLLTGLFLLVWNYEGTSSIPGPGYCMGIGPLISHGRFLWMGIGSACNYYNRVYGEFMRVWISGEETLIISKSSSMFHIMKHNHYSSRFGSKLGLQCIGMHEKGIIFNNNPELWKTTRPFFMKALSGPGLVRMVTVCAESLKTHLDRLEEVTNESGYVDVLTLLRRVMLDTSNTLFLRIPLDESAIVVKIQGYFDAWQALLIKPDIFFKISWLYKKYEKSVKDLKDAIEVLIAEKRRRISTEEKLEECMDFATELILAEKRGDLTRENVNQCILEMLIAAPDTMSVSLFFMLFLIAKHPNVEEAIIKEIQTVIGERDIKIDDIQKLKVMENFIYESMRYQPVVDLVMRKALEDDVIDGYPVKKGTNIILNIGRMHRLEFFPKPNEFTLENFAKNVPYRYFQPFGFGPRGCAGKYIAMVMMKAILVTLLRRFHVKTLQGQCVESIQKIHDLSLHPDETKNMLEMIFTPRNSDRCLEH
Method in brief: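 Human placental microsomes as CYP19 source, [1β-3H]androstenedione substrate at 500 nM, inhibitor at 500 nM. Modified Thompson–Siiteri method, with fadrozole as reference.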

[7] = target: T1, CYP1A2; assay: Inhibition of CYP1A2 at 1 uM; format: ADME; method in brief: as §1
[8] = species on record: Homo sapiens; assay: Selectivity ratio of IC50 for human CYP11B1 to IC50 for human CYP11B2
Method in brief: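 Ratio of IC50 values from V79 MZh cell assays for human CYP11B1 and CYP11B2, IC50 CYP11B1/IC50 CYP11B2. Both assays used [4-14C]-11-deoxycorticosterone, 100 nM, inhibitor at ≥3 concentrations and HPTLC/phosphoimager readout of conversion.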

Question: How did the inhibition at 1 µM [1] turn out when `O=C1CCc2cc(-c3cncc(-c4cccc(F)c4)c3)cc3c2N1CC3` was run?
Answer: Its inhibition at 1 µM is 9%.

Question: And the inhibition at 10 µM [2]?
Answer: Its inhibition at 10 µM is 13%.

Question: And the inhibition at 1 µM [3]?
Answer: Its inhibition at 1 µM is 37%.

Question: And the inhibition at 1 µM [4]?
Answer: The inhibition at 1 µM was less than 5%.

Question: And the IC50 [5]?
Answer: The IC50 was 490 nM.

Question: Which results are given for `O=C1CCc2cc(-c3cccnc3)cc3c2N1CCC3`?
Answer: inhibition at 1 µM [1]: 41%; inhibition at 10 µM [2]: 36%; inhibition at 0.5 µM [6]: 69%; inhibition at 1 µM [3]: 6%; inhibition at 1 µM [7]: 41%; IC50 [5]: 2300 nM

Question: Which inhibition at 1 µM [1] does the source give for `COc1cncc(-c2cc3c4c(c2)CCN4C(=O)CC3)c1` here?
Answer: The inhibition at 1 µM was 37%.

Question: What about the inhibition at 10 µM [2] of the same compound?
Answer: The inhibition at 10 µM was 8%.

Question: What about the inhibition at 1 µM [3] of the same compound?
Answer: The inhibition at 1 µM was 14%.

Question: What about the inhibition at 1 µM [4] of the same compound?
Answer: The inhibition at 1 µM was 9%.

Question: And the IC50 [5]?
Answer: The IC50 was 247 nM.

Question: `O=C1CCc2cc(-c3cccnc3)cc3c2N1CC3` was tested. Which inhibition at 1 µM [1] did it give?
Answer: Its inhibition at 1 µM is 8%.

Question: What about the inhibition at 10 µM [2] of the same compound?
Answer: The inhibition at 10 µM was less than 5%.

Question: What about the inhibition at 1 µM [3] of the same compound?
Answer: Its inhibition at 1 µM is less than 5%.

Question: And the inhibition at 1 µM [4]?
Answer: The inhibition at 1 µM was less than 5%.

Question: And the IC50 [5]?
Answer: Its IC50 is 715 nM.

Question: What about the Ratio IC50 [8] of the same compound?
Answer: Its Ratio IC50 is 650.
